Screening results deposited in PubChem by several laboratories.
MBD2 DNA inh = MBD2-methylated oligo binding inhibition. AID 686964. Q9UBB5. TR-FRET, MBD2 binding to methylated oligonucleotide. inhibition, % at 4.4 µM. 370,000 compounds, 0.31% hits; in the data active = inhibition above about 13%
Rin1 Abl inh = human Rin1-Abl interaction inhibition | P00519+Q13671 | TR-FRET Rin1/Abl binding, biochemical | inhibition, % at 7.35 µM | 360,000 compounds, 0.4% hits | AID 588664; in the data active = inhibition above about 5%, passing the limit was not always enough
ABHD5-PLIN5 inh = blocks binding of human ABHD5 to perilipin-5 | Split G. princeps luciferase complementation, luminescence, 4 h | inhibition, % at 4 µM | 360,000 compounds, 0.78% hits;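 active = inhibition above the mean inhibition across every tested compound plus 3 SD, cut at about 22% in these data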;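 also: 0% = DMSO only wells and the 100% control is not disclosed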
Target sequence (Q00G26 whole entry, looked up): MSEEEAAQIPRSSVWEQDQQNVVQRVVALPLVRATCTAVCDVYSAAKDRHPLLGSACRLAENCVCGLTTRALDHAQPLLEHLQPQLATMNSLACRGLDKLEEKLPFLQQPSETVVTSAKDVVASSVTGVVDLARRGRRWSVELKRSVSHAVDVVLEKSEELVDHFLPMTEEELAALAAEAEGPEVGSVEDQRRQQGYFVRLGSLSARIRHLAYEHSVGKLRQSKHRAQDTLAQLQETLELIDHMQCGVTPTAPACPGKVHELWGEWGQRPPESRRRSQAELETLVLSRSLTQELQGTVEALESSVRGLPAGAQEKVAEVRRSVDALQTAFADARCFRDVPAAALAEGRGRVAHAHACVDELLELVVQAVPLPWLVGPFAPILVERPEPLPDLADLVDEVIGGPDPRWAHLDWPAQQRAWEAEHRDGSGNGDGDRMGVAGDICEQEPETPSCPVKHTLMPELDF
Target sequence (Q8WTS1 whole entry, looked up): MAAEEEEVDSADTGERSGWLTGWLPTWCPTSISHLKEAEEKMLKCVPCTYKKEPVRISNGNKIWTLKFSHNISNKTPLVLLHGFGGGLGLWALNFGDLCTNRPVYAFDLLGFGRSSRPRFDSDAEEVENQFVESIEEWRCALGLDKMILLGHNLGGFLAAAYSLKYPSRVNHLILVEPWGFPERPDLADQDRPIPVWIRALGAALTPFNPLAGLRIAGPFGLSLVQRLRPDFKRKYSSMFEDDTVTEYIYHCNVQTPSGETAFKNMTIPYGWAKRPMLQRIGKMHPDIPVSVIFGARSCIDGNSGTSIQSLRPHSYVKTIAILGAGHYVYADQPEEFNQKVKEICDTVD
UHRF1 MBD2 ctr = UHRF1 methyl-DNA binding inhibition. Q96T88. UHRF1 binding to methylated oligo, TR-FRET. inhibition, % at 4.4 µM. 370,000 compounds, 0.75% hits; in the data active = inhibition above about 21%;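 also: UHRF1 SRA domain binding a hemimethylated CpG hairpin DNA probe; 0% = median of test compound wells and 100% = reference inhibitor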
Arrestin-AP2 inh = human beta-arrestin and AP2 interaction inhibition. inhibition, % at 10 µM. FITC-arrestin peptide / GST-AP2 beads, flow cytometry; AP2 beta2 appendage carries R879A mutation. 340,000 compounds, 0.31% hits. AID 504490;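 active = inhibition above a set limit, near 3 SD of compounds lacking own fluorescence, cut at about 54% in these data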;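 also: plate controls were DMSO wells for no effect and 5 µM unlabelled arrestin peptide for full effect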
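Measured by: flow cytometry, FL1 (488/535 nm); Material: AP2 appendage R879A on GSH beads; Evaluation: percent response; Timing: pre-incubation 12 min, peptide binding 1 h, room temperature; Also added: 50 nM FITC-arrestin peptide; Medium: PBS with 0.05% Tween 20 and 0.1% BSA.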
Beta2AR agonist = agonists of human beta-2 adrenergic receptor inducing internalization. P07550. Am2.2-beta2AR cells, FAP receptor internalization, flow cytometry. response, % (no concentration beside the values). 340,000 compounds, 0.43% hits;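 active = response above a set limit, near 3 SD of response in nonfluorescent compounds, cut at about 42% in these data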
Arr-AP2 CP1 = human beta-arrestin and AP2 interaction inhibition, cherry pick; shares compounds with Arrestin-AP2 inh; GST-AP2 beads, FITC arrestin peptide binding, flow cytometry; GST-fused beta2-adaptin appendage, R879A mutant; inhibition, % at 10 µM; 1,300 compounds, 2% hits; AID 504908;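 active = inhibition above a set limit, roughly 3 SD of non-fluorescent compound noise, cut at about 38% in these data; inactive = inhibition at or below that limit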;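 also: loss of bead fluorescence from 50 nM FITC arrestin peptide bound to appendage; 0% = negative control wells and 100% = excess unlabelled arrestin peptide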
GST-FITC bead = GST-GSH bead binding interference, counter-screen. 1,300 compounds, 2% hits. inhibition, % at 10 µM. shares compounds with Arrestin-AP2 inh. GST-fluorescein binding to GSH beads, fluorescence;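 active = inhibition above 50%, about 3 SD of the inhibition seen with non-fluorescent compounds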;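 also: fluorescein maleimide labelled GST captured on 4 micron glutathione beads; higher means more loss of bead fluorescence from quenching or blocked binding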
Active calls of the source: *. Shown are actives, neighbours in structure and some others; about 2.5% of the full set was active somewhere.

`Cc1ccc(C(C)(C)NC(=O)C2CCC(=O)N(Cc3ccccc3F)C2)cc1` (stereo not drawn) gave MBD2 DNA inh 1, Rin1 Abl inh 1, ABHD5-PLIN5 inh 3, UHRF1 MBD2 ctr 2, Arrestin-AP2 inh -4, Beta2AR agonist -5, Arr-AP2 CP1 -5 and GST-FITC bead 3.
Screening CC(C)C1N=C(NC(=O)OCc2ccccc2)NC1=O (stereo not drawn) (tested in a mixture with another compound) returned MBD2 DNA inh 9 and UHRF1 MBD2 ctr 5.
`COc1ccc(NS(=O)(=O)c2cccc(C(=O)NCC3(N(C)C)CCCCC3)c2)cc1` gave MBD2 DNA inh 4, Rin1 Abl inh 3, ABHD5-PLIN5 inh 3, UHRF1 MBD2 ctr -3, Arrestin-AP2 inh 55*, Beta2AR agonist -6, Arr-AP2 CP1 -4 and GST-FITC bead -9.
`CC(COc1ccc(C(F)(F)F)cc1)CN1CCC(C(O)(c2ccccc2)c2ccccc2)CC1` (stereo not drawn) gave MBD2 DNA inh -1 and UHRF1 MBD2 ctr 1.
For COc1cc(OC)cc(C(=O)Nc2nc3ccc(S(C)(=O)=O)cc3s2)c1 the results were MBD2 DNA inh 3, Rin1 Abl inh -4, ABHD5-PLIN5 inh 3, UHRF1 MBD2 ctr -1, Arrestin-AP2 inh 104*, Beta2AR agonist 9, Arr-AP2 CP1 3 and GST-FITC bead -2.
For Cc1cc(NC(=O)c2ccc(C)s2)n(-c2nc3ccccc3[nH]2)n1 the results were MBD2 DNA inh 2, Rin1 Abl inh -2, ABHD5-PLIN5 inh -1, UHRF1 MBD2 ctr -4, Arrestin-AP2 inh 1, Beta2AR agonist -19, Arr-AP2 CP1 -13 and GST-FITC bead 2.
For CCn1c(=O)n(CC(=O)Nc2ccc(F)cc2)c(=O)c2ccccc21 the results were MBD2 DNA inh 1, Rin1 Abl inh 3, ABHD5-PLIN5 inh -2, UHRF1 MBD2 ctr -3, Arrestin-AP2 inh 12, Beta2AR agonist 3, Arr-AP2 CP1 -2 and GST-FITC bead -10.
Screening Cc1ccc(Cc2c(-c3cccc(Br)c3)nc3ccc(Br)cn23)cc1 returned MBD2 DNA inh 4, Rin1 Abl inh 2, ABHD5-PLIN5 inh -22 and UHRF1 MBD2 ctr 21.
`COc1ccc(Br)cc1CNC(=O)CCNC(=O)Cn1ccc2ccccc2c1=O` gave MBD2 DNA inh -5, Rin1 Abl inh -1, ABHD5-PLIN5 inh 4, UHRF1 MBD2 ctr -2, Arrestin-AP2 inh 57*, Beta2AR agonist -13, Arr-AP2 CP1 1 and GST-FITC bead 0.
CN(C)C(=O)c1cc(C(=O)c2ccc(C(F)(F)F)cc2F)c[nH]1 was read as MBD2 DNA inh -1, Rin1 Abl inh -3, ABHD5-PLIN5 inh -2, UHRF1 MBD2 ctr 3, Arrestin-AP2 inh 62*, Beta2AR agonist 5, Arr-AP2 CP1 -18 and GST-FITC bead 1.
C/C(=N\NC(=O)Nc1ccccc1)c1ccc2ccccc2c1 was read as MBD2 DNA inh 3, Rin1 Abl inh -1, ABHD5-PLIN5 inh 0, UHRF1 MBD2 ctr -1, Arrestin-AP2 inh 93*, Beta2AR agonist 13, Arr-AP2 CP1 -6 and GST-FITC bead -1.
`CC(C)Nc1nnc(SC(C)C(=O)Nc2ccc(Cl)cn2)s1` (stereo not drawn) gave MBD2 DNA inh 5, Rin1 Abl inh 3, ABHD5-PLIN5 inh 0, UHRF1 MBD2 ctr 3, Arrestin-AP2 inh 55*, Beta2AR agonist 7, Arr-AP2 CP1 0 and GST-FITC bead 5.
`COC(=O)[C@H](Cc1ccccc1)N1Cc2ccccc2Oc2cc(Br)ccc2S1(=O)=O` gave MBD2 DNA inh 3 and UHRF1 MBD2 ctr -3.
Screening Cc1ccc(-n2c(SCC(=O)Nc3ccc(OCc4ccccc4)cc3)nnc2-c2cnccn2)cc1 returned MBD2 DNA inh 1 and UHRF1 MBD2 ctr 1.
